Data taken from ChEMBL document CHEMBL2331480, “Novel naphthoquinone derivatives: synthesis and activity against human African trypanosomiasis” (Bioorg Med Chem Lett, 2013).

Legend:
L6 = assay: Cytotoxicity against rat L6 cells after 72 hrs by SRB assay; assay type: cell-based; settings: L6, 72 h
In short: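 L-6 rat skeletal myoblasts seeded at 2 × 10^3 cells/100 µL in DMEM with 10% heat-inactivated FBS onto threefold serially diluted compounds, with solvent blanks; 72 h at 37 °C, 5% CO2. Cells fixed with TCA (10% final, 4 °C, 1 h), stained 45 min with 0.4% SRB in 1% acetic acid, dye solubilized in 10 mM Tris base pH 10.5.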

[1] = tested on: Trypanosoma brucei rhodesiense; assay: Antitrypanosomal activity against Trypanosoma brucei rhodesiense after 48 hrs by CellTiter-Glo assay; assay type: functional, organism-based
In short: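 T. b. rhodesiense bloodstream forms isolated from infected blood (citrate-glucose anticoagulant, diluted in HMI-9, low-speed spin), grown at 37 °C, 5% CO2 in HMI-9 with 10% heat-inactivated FBS and 10% Serum Plus. Compounds in DMSO pin-transferred onto diluted culture; 48 h at 37 °C; CellTiter-Glo read […] as percent of control; IC50 calculated.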

Row | SMILES | IC50 (L6) [µM] | IC50 [1] [µM]
1 | Cc1ccccc1NC1=C(Cl)C(=O)c2c(cccc2[N+](=O)[O-])C1=O | 210 | 3
2 | Cc1ccc(NC2=C(Cl)C(=O)c3ccccc3C2=O)cc1 | > 450 | 20
3 | O=C1C(Nc2ccc(C(F)(F)F)cc2)=C(Cl)C(=O)c2c1cccc2[N+](=O)[O-] | 115 | 0.8
4 | Cc1ccccc1NC1=C(Nc2ccccc2C)C(=O)c2c(cccc2[N+](=O)[O-])C1=O | 186 | 7
5 | Cc1ccccc1NC1=C(Nc2ccccc2C)C(=O)c2ccccc2C1=O | > 450 | 20
6 | Cc1cccc(NC2=C(Cl)C(=O)c3ccccc3C2=O)c1 | > 450 | 18
7 | Cc1cccc(NC2=C(Cl)C(=O)c3c(cccc3[N+](=O)[O-])C2=O)c1 | 223 | 11
8 | O=C1C(Cl)=C(Nc2ccc(C(F)(F)F)cc2)C(=O)c2c1cccc2[N+](=O)[O-] | 121 | 2
9 | O=C1C(Nc2ccccc2)=C(Nc2ccccc2)C(=O)c2ccccc21 | 378 | 0.67
10 | O=C1C(Nc2ccccc2C(F)(F)F)=C(Nc2ccccc2C(F)(F)F)C(=O)c2ccccc21 | 292 | 0.45
11 | O=C1C(Nc2ccccc2C(F)(F)F)=C(Cl)C(=O)c2c1cccc2[N+](=O)[O-] | 95 | 0.05
12 | Cc1ccccc1NC1=C(Cl)C(=O)c2ccccc2C1=O | > 450 | 18
13 | O=C1C(Cl)=C(Nc2ccc(C(F)(F)F)cc2)C(=O)c2ccccc21 | 292 | 0.8
14 | O=C1C(Cl)=C(Nc2ccccc2C(F)(F)F)C(=O)c2ccccc21 | 307 | 0.15
15 | O=C1C(Cl)=C(Nc2ccccc2C(F)(F)F)C(=O)c2c1cccc2[N+](=O)[O-] | 75 | 0.07
16 | O=C1C(Nc2ccc(C(F)(F)F)cc2)=C(Nc2ccc(C(F)(F)F)cc2)C(=O)c2ccccc21 | 276 | 2
17 | Cc1cccc(NC2=C(Nc3cccc(C)c3)C(=O)c3ccccc3C2=O)c1 | > 450 | 21
18 | O=C1C(Nc2ccc(C(F)(F)F)cc2)=C(Nc2ccc(C(F)(F)F)cc2)C(=O)c2c1cccc2[N+](=O)[O-] | 97 | 4
19 | Cc1ccc(NC2=C(Nc3ccc(C)cc3)C(=O)c3c(cccc3[N+](=O)[O-])C2=O)cc1 | 172 | 12
20 | Cc1cccc(NC2=C(Cl)C(=O)c3cccc([N+](=O)[O-])c3C2=O)c1 | 214 | 10
21 | Cc1ccc(NC2=C(Cl)C(=O)c3cccc([N+](=O)[O-])c3C2=O)cc1 | 186 | 8
22 | Cc1cccc(NC2=C(Nc3cccc(C)c3)C(=O)c3c(cccc3[N+](=O)[O-])C2=O)c1 | 195 | 15
23 | O=C1C(Nc2ccccc2C(F)(F)F)=C(Nc2ccccc2C(F)(F)F)C(=O)c2c1cccc2[N+](=O)[O-] | 88 | 0.09
24 | O=C1C(Cl)=C(Nc2ccccc2)C(=O)c2ccccc21 | 417 | 0.17
25 | Cc1ccc(NC2=C(Cl)C(=O)c3c(cccc3[N+](=O)[O-])C2=O)cc1 | 169 | 6
26 | Cc1ccc(NC2=C(Nc3ccc(C)cc3)C(=O)c3ccccc3C2=O)cc1 | > 450 | 24
27 | Cc1ccccc1NC1=C(Cl)C(=O)c2cccc([N+](=O)[O-])c2C1=O | 195 | 4
